# Results from different studies.
# Protocols differ between the studies behind these lines.
# Target: Serine/threonine-protein kinase Nek6 (NEK6, Homo sapiens, UniProt Q9HC98)
SMILES,read-out,mode,technique,tested at,endpoint,result
FC(F)(F)Oc1cccc(-c2cnc3ccc(-c4ccncc4)nn23)c1,enzyme activity,inhibitor,radiometric,1 µM,activity vs control,92%
CC/C(=N\NC(=O)NCc1cccc(O)c1)c1ccc(O)c(C)c1O,enzyme activity,inhibitor,,0.1 µM,inhibition,0.2%
CC(C)CC(=O)N1CCc2nc(-c3ccc(Br)cc3)nc(N(C)Cc3ccccc3)c2C1,cell-free assay,,competition with immobilised ligand,0.1 µM,remaining binding,100%
CCN(CC)CCNC(=O)c1c(C)[nH]c(/C=C2\C(=O)Nc3ccc(F)cc32)c1C,enzyme activity,inhibitor,,0.3 µM,inhibition,-14%
N#CCCc1ccc2c(c1)-c1[nH]c3ccc([N+](=O)[O-])cc3c1CC(=O)N2,cell-free assay,,,0.5 µM,remaining signal,101%
Cc1cc(NC(=O)c2cccc3cc(-c4cccc5[nH]nc(N)c45)ccc23)ccc1F,enzyme activity,inhibitor,,0.1 µM,activity vs control,99%
CN(c1ncccc1CNc1nc(Nc2ccc3c(c2)CC(=O)N3)ncc1C(F)(F)F)S(C)(=O)=O,enzyme activity,inhibitor,,1 µM,inhibition,11.8%
COc1cc2ncnc(Nc3ccc(Oc4ccccc4)c(C)c3C)c2cc1OC,enzyme activity,inhibitor,,1 µM,inhibition,8%
C[C@H](c1ccnc(Nc2nc3ccc(-c4cc(N(C)C)ncn4)cc3[nH]2)c1)N1CCN(C(=O)CC(F)(F)F)CC1,cell-free assay,,competition with immobilised ligand,0.1 µM,remaining binding,83%
CNC(=O)c1cc(Oc2ccc(NC(=O)Nc3ccc(Cl)c(C(F)(F)F)c3)cc2)ccn1,enzyme activity,inhibitor,,0.3 µM,inhibition,-13%
CCOCCn1cc(C(=O)Nc2ccc(-n3nc(-c4cccnc4)cc3C(F)(F)F)cn2)ccc1=O,cell-free assay,,competition with immobilised ligand,1 µM,remaining binding,96%
CN1CC(Oc2cnc(C#N)cc2-c2ccn3nc(NC(=O)C4CC4)cc3c2)C1,enzyme activity,inhibitor,,1 µM,inhibition,2%
C[C@H](NC(=O)c1cnc2n1[C@](C)(Cc1ccc(C#N)cc1)C(=O)N2c1cc(Cl)c(F)c(Cl)c1)C(=O)NC1(c2ccccn2)CC1,cell-free assay,,competition with immobilised ligand,1 µM,remaining binding,100%
CCCS(=O)(=O)Nc1ccc(F)c(C(=O)c2c[nH]c3ncc(-c4ccc(Cl)cc4)cc23)c1F,enzyme activity,inhibitor,,1 µM,inhibition,< 10%
